Data: ChEMBL document CHEMBL1165965, “Synthesis and structure-activity relationships of 1,2,3,4-tetrahydropyrido[2,3-b]pyrazines as potent and selective inhibitors of the anaplastic lymphoma kinase” (Bioorg Med Chem, 2010)

Tests used:
[1] = target: Phosphatidylinositol 4,5-bisphosphate 3-kinase catalytic subunit alpha isoform (Homo sapiens) (UniProt P42336); assay: Inhibition of PIK3CA at 1 uM
[2] = target: T1, Serine/threonine-protein kinase Nek5 (Homo sapiens) (UniProt Q6P3R8); assay: Inhibition of NEK5 at 1 uM
T1 sequence (whole entry): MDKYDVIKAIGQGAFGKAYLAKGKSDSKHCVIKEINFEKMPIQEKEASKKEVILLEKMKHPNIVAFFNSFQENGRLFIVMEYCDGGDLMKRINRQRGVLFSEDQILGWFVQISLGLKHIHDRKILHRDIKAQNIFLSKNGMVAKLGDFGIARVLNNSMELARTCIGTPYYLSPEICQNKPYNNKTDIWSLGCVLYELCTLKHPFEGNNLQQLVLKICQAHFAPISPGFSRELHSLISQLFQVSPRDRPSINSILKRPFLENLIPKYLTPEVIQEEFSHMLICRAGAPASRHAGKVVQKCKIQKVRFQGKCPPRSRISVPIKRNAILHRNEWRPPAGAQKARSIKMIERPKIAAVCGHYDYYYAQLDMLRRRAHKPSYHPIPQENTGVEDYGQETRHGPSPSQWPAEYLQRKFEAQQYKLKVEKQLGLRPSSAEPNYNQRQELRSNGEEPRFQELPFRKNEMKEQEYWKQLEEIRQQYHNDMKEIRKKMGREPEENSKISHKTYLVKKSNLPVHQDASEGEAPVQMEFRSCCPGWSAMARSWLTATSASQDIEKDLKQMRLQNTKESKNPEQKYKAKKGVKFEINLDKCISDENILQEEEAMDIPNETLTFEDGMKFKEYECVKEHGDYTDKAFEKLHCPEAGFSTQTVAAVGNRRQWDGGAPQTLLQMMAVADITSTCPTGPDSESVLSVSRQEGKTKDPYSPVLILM

[3] = target: T2, Mitogen-activated protein kinase kinase kinase 6 (Homo sapiens) (UniProt O95382); assay: Inhibition of ASK2 at 1 uM
T2 sequence (whole entry): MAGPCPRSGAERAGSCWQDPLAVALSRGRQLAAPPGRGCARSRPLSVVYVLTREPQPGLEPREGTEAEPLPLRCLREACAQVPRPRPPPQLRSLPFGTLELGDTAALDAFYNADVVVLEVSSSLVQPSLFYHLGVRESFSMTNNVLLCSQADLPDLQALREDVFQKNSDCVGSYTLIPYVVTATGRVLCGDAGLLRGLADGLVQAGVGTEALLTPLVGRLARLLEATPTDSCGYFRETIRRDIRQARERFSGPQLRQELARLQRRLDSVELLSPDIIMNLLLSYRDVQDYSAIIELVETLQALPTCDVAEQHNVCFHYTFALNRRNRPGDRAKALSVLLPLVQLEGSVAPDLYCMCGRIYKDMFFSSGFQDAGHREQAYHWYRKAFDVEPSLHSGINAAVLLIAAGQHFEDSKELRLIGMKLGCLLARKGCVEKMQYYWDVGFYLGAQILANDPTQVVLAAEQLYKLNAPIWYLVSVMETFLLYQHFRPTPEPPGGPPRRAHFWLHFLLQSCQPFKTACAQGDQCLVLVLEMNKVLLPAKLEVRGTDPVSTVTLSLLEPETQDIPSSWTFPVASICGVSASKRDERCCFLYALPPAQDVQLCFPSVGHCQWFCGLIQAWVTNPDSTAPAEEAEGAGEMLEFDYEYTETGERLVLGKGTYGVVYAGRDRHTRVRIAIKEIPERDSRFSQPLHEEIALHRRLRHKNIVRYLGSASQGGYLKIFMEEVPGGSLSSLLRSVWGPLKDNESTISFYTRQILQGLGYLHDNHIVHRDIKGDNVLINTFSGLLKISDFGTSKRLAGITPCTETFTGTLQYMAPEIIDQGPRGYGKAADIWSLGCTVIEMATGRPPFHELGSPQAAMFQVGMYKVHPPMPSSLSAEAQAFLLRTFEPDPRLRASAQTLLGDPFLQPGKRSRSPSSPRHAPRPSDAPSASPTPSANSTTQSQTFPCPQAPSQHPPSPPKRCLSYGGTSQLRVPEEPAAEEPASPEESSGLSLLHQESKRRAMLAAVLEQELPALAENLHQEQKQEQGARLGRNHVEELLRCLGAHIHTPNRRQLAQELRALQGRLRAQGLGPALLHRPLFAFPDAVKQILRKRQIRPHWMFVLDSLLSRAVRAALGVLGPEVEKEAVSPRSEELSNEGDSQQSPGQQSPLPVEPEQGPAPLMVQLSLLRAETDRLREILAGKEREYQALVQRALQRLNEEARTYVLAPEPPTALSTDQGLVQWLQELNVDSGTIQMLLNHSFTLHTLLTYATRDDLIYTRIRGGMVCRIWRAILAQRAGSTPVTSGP

[4] = target: Mitogen-activated protein kinase 3 (Homo sapiens) (UniProt P27361); assay: Inhibition of ERK1 at 1 uM
Chain of Mitogen-activated protein kinase 3 (Homo sapiens) (P27361 whole entry): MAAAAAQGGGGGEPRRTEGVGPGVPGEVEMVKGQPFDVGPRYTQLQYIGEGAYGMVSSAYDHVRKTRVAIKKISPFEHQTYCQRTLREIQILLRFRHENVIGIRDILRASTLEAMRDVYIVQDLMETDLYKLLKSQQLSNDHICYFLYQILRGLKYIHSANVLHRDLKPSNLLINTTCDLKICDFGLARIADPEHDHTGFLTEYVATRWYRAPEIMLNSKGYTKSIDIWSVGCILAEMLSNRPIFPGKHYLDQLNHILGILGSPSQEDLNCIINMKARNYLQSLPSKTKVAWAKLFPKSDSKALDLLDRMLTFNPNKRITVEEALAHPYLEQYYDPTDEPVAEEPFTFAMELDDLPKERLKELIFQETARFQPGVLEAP
Procedure, shortened: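 Single-concentration screen using Ambit Bioscience KINOMEscan technology across a panel of 250–400 kinases. Per-kinase inhibition from this screen was summarized as S(90), the fraction of kinases inhibited by more than 90%.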

[5] = target: Serine/threonine-protein kinase 24 (Homo sapiens) (UniProt Q9Y6E0); assay: Inhibition of MST3 at 1 uM
Chain of Serine/threonine-protein kinase 24 (Homo sapiens) (Q9Y6E0 whole entry, looked up): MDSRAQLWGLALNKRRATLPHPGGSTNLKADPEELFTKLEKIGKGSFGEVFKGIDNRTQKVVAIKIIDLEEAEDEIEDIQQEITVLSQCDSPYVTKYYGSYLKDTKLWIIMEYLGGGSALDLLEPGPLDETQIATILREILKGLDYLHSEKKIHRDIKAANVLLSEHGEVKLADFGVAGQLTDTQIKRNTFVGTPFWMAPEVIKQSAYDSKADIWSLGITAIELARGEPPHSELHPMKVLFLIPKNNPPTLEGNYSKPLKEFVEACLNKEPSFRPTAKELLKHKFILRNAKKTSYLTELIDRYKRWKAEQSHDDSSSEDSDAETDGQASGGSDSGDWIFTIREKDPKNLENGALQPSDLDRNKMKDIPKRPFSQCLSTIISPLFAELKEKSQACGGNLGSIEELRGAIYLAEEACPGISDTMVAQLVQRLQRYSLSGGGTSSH

Measured: inhibition

Chain of Phosphatidylinositol 4,5-bisphosphate 3-kinase catalytic subunit alpha isoform (Homo sapiens) (P42336 whole entry, canonical isoform): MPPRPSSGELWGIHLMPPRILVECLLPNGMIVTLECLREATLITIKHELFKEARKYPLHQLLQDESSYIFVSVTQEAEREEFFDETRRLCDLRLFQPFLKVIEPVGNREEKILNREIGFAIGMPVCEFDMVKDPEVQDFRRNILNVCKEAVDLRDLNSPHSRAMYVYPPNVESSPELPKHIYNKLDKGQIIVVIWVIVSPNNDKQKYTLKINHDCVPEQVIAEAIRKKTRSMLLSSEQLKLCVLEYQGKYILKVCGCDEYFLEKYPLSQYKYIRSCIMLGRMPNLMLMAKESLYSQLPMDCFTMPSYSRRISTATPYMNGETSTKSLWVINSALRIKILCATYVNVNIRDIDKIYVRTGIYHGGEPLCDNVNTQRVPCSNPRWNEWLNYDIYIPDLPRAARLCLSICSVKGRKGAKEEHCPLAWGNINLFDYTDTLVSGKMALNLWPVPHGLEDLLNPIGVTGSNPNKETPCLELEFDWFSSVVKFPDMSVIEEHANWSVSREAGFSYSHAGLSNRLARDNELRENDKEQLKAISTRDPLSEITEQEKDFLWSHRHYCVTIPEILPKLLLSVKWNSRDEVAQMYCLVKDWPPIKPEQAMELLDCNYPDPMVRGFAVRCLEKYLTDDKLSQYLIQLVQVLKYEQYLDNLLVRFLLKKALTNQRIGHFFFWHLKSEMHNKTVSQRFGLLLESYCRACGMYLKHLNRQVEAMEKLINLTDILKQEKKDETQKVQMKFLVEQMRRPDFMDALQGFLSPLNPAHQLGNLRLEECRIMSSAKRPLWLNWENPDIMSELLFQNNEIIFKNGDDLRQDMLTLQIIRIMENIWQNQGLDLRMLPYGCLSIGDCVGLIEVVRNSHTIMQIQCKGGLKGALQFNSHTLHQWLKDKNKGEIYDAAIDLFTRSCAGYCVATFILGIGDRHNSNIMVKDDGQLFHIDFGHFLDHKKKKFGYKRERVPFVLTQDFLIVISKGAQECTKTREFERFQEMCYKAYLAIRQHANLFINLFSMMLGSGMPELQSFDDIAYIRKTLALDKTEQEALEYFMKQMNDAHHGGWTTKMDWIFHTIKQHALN

CN1CCN(c2ccc(-c3cnc4c(c3)N(Cc3cc(F)ccc3F)CCN4)cn2)CC1
< 50%: [1] | [2] | [3] | [4] | [5]

CC(=O)N1CCN(c2cc(-c3cnc4c(c3)N(Cc3cc(Cl)ccc3C(F)(F)F)CCN4)ccn2)CC1
< 50%: [1] | [2] | [3] | [4] | [5]

CN1CCN(c2ccc(-c3cnc4c(c3)N(Cc3c(F)ccc(F)c3Cl)CCN4)cn2)CC1
< 50%: [1] | [2] | [3] | [4] | [5]

FC(F)(F)c1ccc(Cl)cc1CN1CCNc2ncc(-c3ccnc(N4CCNCC4)c3)cc21
< 50%: [1] | [2] | [3] | [4] | [5]

CN1CCN(c2ccc(-c3cnc4c(c3)N(Cc3cc(Cl)ccc3Cl)CCN4)cn2)CC1
< 50%: [1] | [2] | [3] | [4] | [5]

O=C(c1ccc(-c2cnc3c(c2)N(Cc2cc(Cl)ccc2C(F)(F)F)CCN3)cc1)N1CCC(N2CCCC2)CC1
< 50%: [1] | [3] | [4]

O=C(O)c1ccc(-c2cnc3c(c2)N(Cc2cc(Cl)ccc2C(F)(F)F)CCN3)cc1
< 50%: [1] | [4]

CN1CCN(c2ccc(-c3cnc4c(c3)N(Cc3cc(Cl)ccc3C(F)(F)F)CCN4)cn2)CC1
< 50%: [1] | [2] | [3] | [4] | [5]

O=C(c1ccc(-c2cnc3c(c2)N(Cc2cc(Cl)ccc2C(F)(F)F)CCN3)cc1)N1CCCCC1
< 50%: [1] | [4]

COC1CCN(C(=O)c2ccc(-c3cnc4c(c3)N(Cc3cc(Cl)ccc3C(F)(F)F)CCN4)cc2)CC1
< 50%: [1] | [3] | [4]
